Screening results from PubChem BioAssay.
IMP-1 inh – blocks Pseudomonas aeruginosa IMP-1 metallo-beta-lactamase. purified IMP-1, nitrocefin hydrolysis, epi-absorbance fluorescence. inhibition, % at 5.6 µM. 290,000 tested, 0.45% active. AID 1556;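 active means inhibition above the mean plus 3 SD of all compounds in the same screening run, cut at about 4.5% in these data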
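System: purified recombinant IMP-1 beta-lactamase. Medium: Zinc- and detergent-supplemented HEPES buffer, pH 7.1. Compound: one 5.6 µM dose […]. Schedule: 15 min preincubation plus 25 min reaction at 25 °C. Technique: Epi-absorbance fluorescence, 480 nm excitation, 530 nm emission.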
VIM-2 inhibitor – blocks Pseudomonas aeruginosa VIM-2 metallo-beta-lactamase | 290,000 tested, 0.89% active | inhibition, % at 5.6 µM | AID 1527 | purified VIM-2, nitrocefin hydrolysis, epi-absorbance fluorescence;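 active means inhibition above the mean of all tested compounds plus 3 SD, cutoff set per screening run, cut at about 7.5% in these data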;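 further: red hydrolysis product quenches plate fluorescence so inhibitors raise well fluorescence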
DNA FID counter – counter-screen for HCV NS3 helicase inhibitors: DNA intercalator displacement; AID 1845; inhibition, % at 7.9 µM; 290,000 tested, 0.17% active; DNA fluorescent intercalator displacement, fluorescence; in the data active means inhibition above about 37%;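 further: higher means more ethidium bromide displaced from hairpin DNA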
SUMO Mot1 rescue – blocks SUMOylation pathway, rescuing yeast Mot1-301 growth. S. cerevisiae Mot1-301 growth rescue, ATP luminescence, 38.5C; percent above DMSO median, 100 means doubled. growth rescue, % at 18.8 µM. 320,000 tested, 1% active;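 active means every valid replicate shows activation above 250% relative to neutral control wells; inactive means the rest, any valid replicate at or below 250%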
SUMO HTRF inh – inhibitors of human SUMOylation (UBC9); AID 2006; 290,000 tested, 0.36% active; inhibition, % at 35 µM; HTRF SUMOylation assay, SAE1/SAE2 + UBC9, in vitro; in the data active means inhibition above about 50%, passing the limit was not always enough; inconclusive means no clear call, values can overlap the other calls
Target sequence (P63279 whole entry, looked up): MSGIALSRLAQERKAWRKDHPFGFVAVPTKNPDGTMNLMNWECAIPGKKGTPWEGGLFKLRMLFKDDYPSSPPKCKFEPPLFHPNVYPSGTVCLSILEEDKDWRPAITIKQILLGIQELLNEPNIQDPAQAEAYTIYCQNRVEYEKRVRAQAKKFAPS
NALP1 inh – inhibitors of NALP1 inflammasome in yeast. S. cerevisiae NALP1/ASC/caspase-1 growth, X-gal OD620, 72 h. inhibition, % at 10 µM. AID 2071. 280,000 tested, 0.61% active; in the data active means inhibition mostly above about 24%, no sharp cut-off; inactive means mostly below about 32%
Large screens that a line does not name were inactive. In the library only some 2.9% were active in any assay of this set; here they are far more common.

CCOC(=O)c1cc2c(nc1C)-c1cc(Cl)cc(Cl)c1OC2O (stereo not drawn)	none
O=C(N/N=C/c1ccc(OC(F)F)cc1)c1cccc(S(=O)(=O)N2CCOCC2)c1	none (no result: SUMO Mot1 rescue)
CCOC(=O)NC(Nc1ccc(OC)cc1)(C(F)(F)F)C(F)(F)F	none
O=Cc1cnc(N2CCN(c3ccccc3)CC2)s1	NALP1 inh 39
Nc1cc2nsnc2cc1Br	SUMO HTRF inh 100
CN1CCCN(C(=O)/C=C/c2ccc(Cl)cc2Cl)CC1	none
CN(C)/C=C/C(=O)c1cc(N2CCOCC2)ccc1[N+](=O)[O-]	IMP-1 inh 7.4
COc1ccc(NC(C)=O)cc1C#N	none (no result: SUMO Mot1 rescue)
Clc1ccc(-c2cn3cccnc3n2)cc1	none
OCCN1CCN(c2nc(-c3ccccc3)c3cc(Br)ccc3n2)CC1	VIM-2 inhibitor 8.0
COc1ccc(CNC(=O)CN(C)S(=O)(=O)c2ccc(Cl)cc2)cc1	SUMO Mot1 rescue 339.1
O=C(CN(C(=O)C1COc2ccccc2O1)c1ccccc1)NCC1CCCO1 (stereo not drawn)	none
CCCOC(=O)c1ccc(NC(=O)/C=C/c2cccs2)cc1	NALP1 inh 61
CC(C)C[C@@H](CN1C(N)=NC[C@@H]1C)NC(=O)CC12CC3CC(CC(C3)C1)C2	none (no result: IMP-1 inh, VIM-2 inhibitor, DNA FID counter, SUMO HTRF inh, NALP1 inh)
COc1ccc(NC(=O)CN(C)C(=O)CN2C(=O)NC3(CCCC3)C2=O)cc1	none (no result: IMP-1 inh, VIM-2 inhibitor, DNA FID counter, SUMO HTRF inh, NALP1 inh)
COc1ccccc1COCC(O)CNCCc1ccc(C(F)(F)F)cc1 (stereo not drawn)	none
Cc1ccc(NC(=S)N2CCN(c3ccccn3)CC2)c(C)c1	SUMO Mot1 rescue 325
Cc1cccc(-n2c(SCc3cc(=O)n4ccsc4n3)nc3ccccc32)c1	IMP-1 inh 5.0
Cc1ccc(OCC(=O)Nc2cccc(S(=O)(=O)N3CCCCCC3)c2)cc1C	none (no result: IMP-1 inh, VIM-2 inhibitor, DNA FID counter, SUMO HTRF inh, NALP1 inh)
Cc1cc(/C=C2/C(=O)N(C)C(=S)N2C)c(C)n1C1CC1	none
Nc1nc(Nc2ccccc2F)nc(NCc2ccco2)c1[N+](=O)[O-]	SUMO Mot1 rescue 304
Cc1cc(Nc2cccc(C)c2C)n2nc(C)nc2n1	VIM-2 inhibitor 10
CC1=CCC(C(=O)O)C(C(=O)NC2CCCCC2)C1 (stereo not drawn)	IMP-1 inh 32
Brc1ccc(OCc2ccccc2)c(CNCc2ccncc2)c1	SUMO Mot1 rescue 262
O=C(Nc1ccccc1)c1ccc(-c2ccc([N+](=O)[O-])cc2)o1	IMP-1 inh 5.0
C=CCN(CC=C)C(=S)NC(=O)c1ccc(-c2ccccc2)cc1	NALP1 inh 39
CCCCCn1cnnc1SCC(=O)c1ccc2c(c1)OCO2	none (no result: IMP-1 inh, VIM-2 inhibitor, DNA FID counter, SUMO HTRF inh, NALP1 inh)
CCc1cc(OCCCCNCc2ccccc2)ccc1Cl	NALP1 inh 63.0
COc1ccc(-c2cc3nc4ccccc4n3c(N)c2C#N)cc1	SUMO HTRF inh 57.0
Cc1nnc(SCC(=O)O)o1	NALP1 inh 26
Cc1nc2cccc(C(=O)NC3CCCCC3)c2o1	NALP1 inh 32
CCN(CC)c1ccc(NC(=O)COC(=O)c2cccs2)cc1	NALP1 inh 36.3
Cc1c(OCC(=O)NC(Cc2ccc(Cl)cc2)C(=O)O)ccc2c3c(c(=O)oc12)CCCC3 (stereo not drawn)	none
CCc1ccc(NC(=O)C2CCN(S(=O)(=O)c3cnc[nH]3)CC2)cc1	IMP-1 inh 12
O=C(Nc1ccc2c(c1)OCO2)C1CCCCN1S(=O)(=O)c1ccccc1 (stereo not drawn)	none
CCCCN(CC)CCNC(=O)CCC(=O)Nc1ccc2nc(N3CCN(C)CC3)cc(C)c2c1	VIM-2 inhibitor 7.8, DNA FID counter 41, NALP1 inh 36
Oc1c(Cl)cc(Cl)cc1/C=N/NC(=S)NC1CC2C=CC1C2 (stereo not drawn)	SUMO HTRF inh 55
Cc1ccc2[nH]c(=O)c(-c3noc(CC(C)C)n3)cc2c1	none
O=C(NC1CCC(=O)N(CCOc2ccccc2)CC1)OCc1ccccc1 (stereo not drawn)	none
Oc1ccc(N=Nc2ccccc2)o1	SUMO Mot1 rescue 313
CCOC(=O)c1noc(C)c1C(=O)Nc1nccs1	none
CC(C)N1CC(C(=O)Nc2ccccc2)CC1=O (stereo not drawn)	SUMO Mot1 rescue 305
N#Cc1cc(Nc2c(N)nc[nH]c2=O)c([N+](=O)[O-])cc1C#N	none
O=C(CN1C2=NCCN2c2ccccc21)c1ccc(Br)s1	none
Cc1nc2c(O)cccc2cc1CO	NALP1 inh 36
COc1ccc(-c2cc(-c3ccccc3)c(C#N)c(S(C)=O)n2)cc1 (stereo not drawn)	none
N#Cc1ccc(OCC(=O)NCCc2ccccn2)cc1	NALP1 inh 36
S=C(Nc1ccc2c(c1)OCO2)N1CCN(Cc2ccco2)CC1	none
Cc1cccn2c(=O)nc(SCC(=O)NC3CCCC3)nc12	none (no result: IMP-1 inh, VIM-2 inhibitor, DNA FID counter, SUMO HTRF inh, NALP1 inh)
COc1ccc(S(=O)(=O)NCCOc2ccccc2)cc1C	NALP1 inh 50.1
COc1cc2[nH]c3ccccc3c2cc1C	NALP1 inh 22 (no result: IMP-1 inh, VIM-2 inhibitor, DNA FID counter)
CC1CCCN(C(=O)C(C)Nc2cc(Cl)ccc2N2CCOCC2)C1 (stereo not drawn)	none
COc1ccccc1N1CCN(C(=O)c2cc3c(=O)n4cccc(C)c4nc3s2)CC1	VIM-2 inhibitor 10
COc1ccccc1C(=O)C1CCCN(C(=O)c2cccc(-n3cccn3)c2)C1 (stereo not drawn)	none (no result: SUMO Mot1 rescue)
Cc1ccc(-n2cnnn2)c2cccnc12	none
CC(C)(C)N=Cc1c(O)ccc2oc3c(c12)CCCC3	IMP-1 inh 19
Clc1ccc(-c2nn3c(-c4ccccc4)nnc3s2)cc1	none
Cn1cc(CCC(=O)N2CCCC(CCC(=O)NCc3ccc(F)c(F)c3)C2)cn1 (stereo not drawn)	none
O=C(N/N=C1\C2CN3CCN(C2)CC1(c1ccccc1)C3)Nc1ccccc1	none
Clc1ccc(C2CSc3c4ncnc-4ncn32)cc1 (stereo not drawn)	NALP1 inh 40
c1ccc(-c2nnc3sc(-c4ccncc4)nn23)cc1	VIM-2 inhibitor 9.0
Cc1ccc(N/C(CSC(N)=O)=N/S(=O)(=O)c2ccccc2)cc1	IMP-1 inh 4.8
